pIC50: −log10 of the molar value. “And” between values parts separate entries of the source, which are not always exact repeats. Equal entries are not always repeated.
How the values were obtained:
[1] = target: T1, SLC19A1 (Homo sapiens, UniProt P41440); assay: [32P] 2’3’-cGAMP uptake and competition uptake assay in THP-1 cells; type: cell-based; conditions: for 2’3’-cGAMP uptake, time course with inhibitor in culture medium: 500 μM, various cell lines (THP-1, U937, K562); for pIC50: IC50, competition of [32P] 2’3’-cGAMP uptake, THP-1 cells, varying concentrations of competing, unlabeled ligand, 1 nM [32P] 2’3’-cGAMP; for [32P] 2’3’-cGAMP uptake in presence of unlabeled nucleotide: 200 μM competing; for CDN uptake and/or stimulation: human cells; for CDN uptake: human cell lines and primary cells ex vivo
T1 sequence (P41440 1-591): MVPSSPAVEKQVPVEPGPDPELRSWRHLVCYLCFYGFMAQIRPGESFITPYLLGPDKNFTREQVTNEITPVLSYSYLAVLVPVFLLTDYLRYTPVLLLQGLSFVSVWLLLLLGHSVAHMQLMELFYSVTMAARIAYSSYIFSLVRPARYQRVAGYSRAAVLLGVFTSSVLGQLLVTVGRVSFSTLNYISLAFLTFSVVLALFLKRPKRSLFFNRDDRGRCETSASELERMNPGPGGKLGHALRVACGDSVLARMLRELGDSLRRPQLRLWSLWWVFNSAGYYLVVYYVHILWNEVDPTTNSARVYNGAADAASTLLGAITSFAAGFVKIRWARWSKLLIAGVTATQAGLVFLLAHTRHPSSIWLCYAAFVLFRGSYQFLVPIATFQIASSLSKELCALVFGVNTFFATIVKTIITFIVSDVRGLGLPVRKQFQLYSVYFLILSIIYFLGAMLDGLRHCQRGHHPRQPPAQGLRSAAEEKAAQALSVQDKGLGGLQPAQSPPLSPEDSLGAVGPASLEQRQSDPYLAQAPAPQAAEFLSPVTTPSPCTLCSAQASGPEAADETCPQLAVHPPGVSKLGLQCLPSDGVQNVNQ

[2] = target: T1, SLC19A1; assay: [32P] 2’3’-cGAMP uptake assay in human PBMCs; type: cell-based
[3] = test system: THP-1 cells; type: cell-based, human; conditions: hIFN-β 100 ng/ml, sulfasalazine at high concentrations
[4] = test system: murine splenocytes; assay: [32P] 2’3’-cGAMP uptake assay in primary murine splenocytes; type: cell-based, mouse; conditions: 500 μM competing, unlabeled
[5] = target: T1, SLC19A1; assay: [3H]-methotrexate uptake assay in THP-1 cells; type: cell-based; conditions: SLC19A1-depleted THP-1 cells, 1h
How it was run: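 Cells washed and resuspended at 4x10^6/ml in MHS buffer (20 mM HEPES, 235 mM sucrose, pH 7.4 with MgO). Exposed to 12.3 nM [3H]-methotrexate at 37°C and 5% CO2 for 1 h. Radioactivity was counted by liquid scintillation for 3 min per sample, and counts per minute were normalized to total protein.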

[6] = target: T1, SLC19A1; assay: [32P] 2’3’-cGAMP uptake assay in K562 cells; type: cell-based; conditions: 5 μM, one hour
[7] = test system: STING; assay: STING pathway activation; type: cell-based, human; conditions: THP-1 pre-treated with 5 μM
How it was run: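 Stimulated 4 h with 100 µM 2'3'-cGAMP, with or without digitonin (5 µg/mL). Read-outs were IFNB1 mRNA by RT-qPCR and STING dimerization/phosphorylation by semi-native PAGE immunoblot. Means of n=2 technical replicates.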

[8] = 500 μM excess, unlabeled, three hours, six healthy donors

Molecule	2’3’-cGAMP uptake, time course with inhibitor in culture medium [1]	pIC50 [1]	[32P] 2’3’-cGAMP uptake in PBMCs [2, 8]	effect on reporter responses to hIFN-β [3]	CDN uptake and/or stimulation [1]	further results
CN1c2c(nc(N)[nH]c2=O)NCC1CNc1ccc(C(=O)N[C@@H](CCC(=O)O)C(=O)O)cc1 (stereo partly shown) [5-me-THF, 5-methyl-tetrahydrofolic acid]	Sustained inhibition	8.39	strongly inhibited	did not inhibit		completeness of inhibition of [32P] 2’3’-cGAMP uptake ([1]; THP-1, compared to the other (anti-) folates): did not observe complete inhibition; trans-stimulation of 2’3’-cGAMP influx by preloading the cells ([1]; THP-1, preloaded 30 min, washed, [32P] 2’3’-cGAMP for one hour): augmented
Nc1ncnc2c1ncn2[C@@H]1O[C@H](COP(=O)(O)O)[C@@H](O)[C@H]1O [AMP]						[32P] 2’3’-cGAMP uptake in presence of unlabeled nucleotide ([1]; THP-1, one hour): slightly inhibited
Nc1nc2c(ncn2[C@@H]2O[C@H](COP(=O)(O)O)[C@@H](O)[C@H]2O)c(=O)[nH]1 [GMP]						[32P] 2’3’-cGAMP uptake in presence of unlabeled nucleotide ([1]; THP-1, one hour): slightly inhibited
Nc1nc(=O)c2nc(CNc3ccc(C(=O)N[C@@H](CCC(=O)O)C(=O)O)cc3)cnc2[nH]1 [folic acid]	Sustained inhibition	5.32			almost completely blocked	
CN(Cc1cnc2nc(N)nc(N)c2n1)c1ccc(C(=O)N[C@@H](CCC(=O)O)C(=O)O)cc1 [methotrexate]	Sustained inhibition		strongly inhibited	did not inhibit	almost completely blocked	CDN uptake [1]: inhibited; 2’3’-cGAMP uptake by murine splenocytes [4]: did not inhibit; uptake of methotrexate in SLC19A1-depleted cells [5]: nearly abolished
O=C(O)c1cc(/N=N/c2ccc(S(=O)(=O)Nc3ccccn3)cc2)ccc1O [sulfasalazine]	Sustained inhibition	5.68 and 5.69	strongly inhibited	blocked	almost completely blocked	CDN uptake [1]: inhibited
N-hydroxysuccinimide (NHS)-methotrexate [NHS-methotrexate]						2’3’-cGAMP influx in treated cells ([1]; THP-1, 5 μM, one hour): much reduced; 2’3’-cGAMP influx in treated cells [6]: much reduced; [32P] 2’3’-cGAMP uptake in PBMCs ([2]; 5 μM pre-treatment, one hour, four healthy donors): strongly inhibited; STING activation by 2’3’-cGAMP [7]: blocks STING activation
